From ChEMBL document CHEMBL4000256, “Light-Regulated NO Release as a Novel Strategy To Overcome Doxorubicin Multidrug Resistance” (ACS Med Chem Lett, 2017)
Active and inactive are the calls of the source. The rule behind the calls is not given here.

Key:
[1] = molecular target: T1, Multidrug resistance-associated protein 1 (Homo sapiens, UniProt P33527); assay: Inhibition of MRP1 in 7 mW/cm'2 irradiated human M14 cells assessed as nitration of tyrosine in MRP1 at 5 uM measured after 20 mins by immunoblotting
T1 sequence (P33527 whole entry): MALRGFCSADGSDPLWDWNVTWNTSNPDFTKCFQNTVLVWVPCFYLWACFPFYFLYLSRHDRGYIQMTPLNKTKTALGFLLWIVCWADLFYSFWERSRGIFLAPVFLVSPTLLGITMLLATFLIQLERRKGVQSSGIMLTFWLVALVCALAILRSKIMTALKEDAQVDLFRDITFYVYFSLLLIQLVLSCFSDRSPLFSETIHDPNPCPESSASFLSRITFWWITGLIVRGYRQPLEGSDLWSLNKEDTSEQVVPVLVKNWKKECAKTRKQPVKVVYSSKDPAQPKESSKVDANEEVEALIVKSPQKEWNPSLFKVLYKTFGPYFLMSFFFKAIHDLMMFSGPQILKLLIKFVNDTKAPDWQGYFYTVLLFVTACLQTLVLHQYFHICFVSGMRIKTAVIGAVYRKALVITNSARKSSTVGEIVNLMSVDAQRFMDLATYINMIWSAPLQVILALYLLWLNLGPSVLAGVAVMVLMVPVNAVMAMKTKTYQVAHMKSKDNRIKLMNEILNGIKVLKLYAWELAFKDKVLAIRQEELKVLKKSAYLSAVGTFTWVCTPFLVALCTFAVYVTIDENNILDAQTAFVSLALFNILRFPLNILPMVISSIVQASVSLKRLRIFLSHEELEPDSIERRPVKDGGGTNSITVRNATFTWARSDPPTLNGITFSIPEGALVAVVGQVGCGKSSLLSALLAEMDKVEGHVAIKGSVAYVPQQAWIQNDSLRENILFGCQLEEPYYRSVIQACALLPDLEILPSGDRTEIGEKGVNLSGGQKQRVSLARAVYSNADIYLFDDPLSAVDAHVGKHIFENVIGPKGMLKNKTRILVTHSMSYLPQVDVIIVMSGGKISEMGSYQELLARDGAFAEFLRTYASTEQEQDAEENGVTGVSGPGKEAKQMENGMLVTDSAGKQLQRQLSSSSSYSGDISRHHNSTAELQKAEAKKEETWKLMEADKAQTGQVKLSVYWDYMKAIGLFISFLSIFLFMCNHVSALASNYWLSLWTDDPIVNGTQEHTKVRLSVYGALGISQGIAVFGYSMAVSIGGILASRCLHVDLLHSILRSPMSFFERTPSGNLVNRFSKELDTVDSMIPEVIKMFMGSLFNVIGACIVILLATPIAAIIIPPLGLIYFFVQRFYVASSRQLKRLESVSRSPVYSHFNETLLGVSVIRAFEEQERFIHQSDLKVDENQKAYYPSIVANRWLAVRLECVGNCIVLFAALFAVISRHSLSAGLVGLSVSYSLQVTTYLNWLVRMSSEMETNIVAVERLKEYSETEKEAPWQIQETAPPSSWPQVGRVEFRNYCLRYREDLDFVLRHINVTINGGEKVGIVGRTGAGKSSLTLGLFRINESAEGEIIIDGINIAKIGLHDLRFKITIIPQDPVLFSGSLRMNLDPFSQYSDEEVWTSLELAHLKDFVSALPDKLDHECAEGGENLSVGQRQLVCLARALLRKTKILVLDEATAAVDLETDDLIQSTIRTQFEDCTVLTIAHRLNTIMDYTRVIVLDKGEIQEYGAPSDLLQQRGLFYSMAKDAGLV
Outline: (§1)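 M14 melanoma cells held 20 min at room temperature in PBS under 400 nm light (7 mW/cm2) with 5 μM compound, alone or with equimolar doxorubicin. Nitrated ABC transporters (Pgp, MRP1, MRP4, BCRP) detected by immunoblot.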

[2] = molecular target: T2, ATP-binding cassette sub-family C member 4 (Homo sapiens, UniProt O15439); assay: Inhibition of MRP4 in 7 mW/cm'2 irradiated human M14 cells assessed as nitration of tyrosine in MRP4 at 5 uM measured after 20 mins by immunoblotting; outline: as §1
T2 sequence (O15439 whole entry): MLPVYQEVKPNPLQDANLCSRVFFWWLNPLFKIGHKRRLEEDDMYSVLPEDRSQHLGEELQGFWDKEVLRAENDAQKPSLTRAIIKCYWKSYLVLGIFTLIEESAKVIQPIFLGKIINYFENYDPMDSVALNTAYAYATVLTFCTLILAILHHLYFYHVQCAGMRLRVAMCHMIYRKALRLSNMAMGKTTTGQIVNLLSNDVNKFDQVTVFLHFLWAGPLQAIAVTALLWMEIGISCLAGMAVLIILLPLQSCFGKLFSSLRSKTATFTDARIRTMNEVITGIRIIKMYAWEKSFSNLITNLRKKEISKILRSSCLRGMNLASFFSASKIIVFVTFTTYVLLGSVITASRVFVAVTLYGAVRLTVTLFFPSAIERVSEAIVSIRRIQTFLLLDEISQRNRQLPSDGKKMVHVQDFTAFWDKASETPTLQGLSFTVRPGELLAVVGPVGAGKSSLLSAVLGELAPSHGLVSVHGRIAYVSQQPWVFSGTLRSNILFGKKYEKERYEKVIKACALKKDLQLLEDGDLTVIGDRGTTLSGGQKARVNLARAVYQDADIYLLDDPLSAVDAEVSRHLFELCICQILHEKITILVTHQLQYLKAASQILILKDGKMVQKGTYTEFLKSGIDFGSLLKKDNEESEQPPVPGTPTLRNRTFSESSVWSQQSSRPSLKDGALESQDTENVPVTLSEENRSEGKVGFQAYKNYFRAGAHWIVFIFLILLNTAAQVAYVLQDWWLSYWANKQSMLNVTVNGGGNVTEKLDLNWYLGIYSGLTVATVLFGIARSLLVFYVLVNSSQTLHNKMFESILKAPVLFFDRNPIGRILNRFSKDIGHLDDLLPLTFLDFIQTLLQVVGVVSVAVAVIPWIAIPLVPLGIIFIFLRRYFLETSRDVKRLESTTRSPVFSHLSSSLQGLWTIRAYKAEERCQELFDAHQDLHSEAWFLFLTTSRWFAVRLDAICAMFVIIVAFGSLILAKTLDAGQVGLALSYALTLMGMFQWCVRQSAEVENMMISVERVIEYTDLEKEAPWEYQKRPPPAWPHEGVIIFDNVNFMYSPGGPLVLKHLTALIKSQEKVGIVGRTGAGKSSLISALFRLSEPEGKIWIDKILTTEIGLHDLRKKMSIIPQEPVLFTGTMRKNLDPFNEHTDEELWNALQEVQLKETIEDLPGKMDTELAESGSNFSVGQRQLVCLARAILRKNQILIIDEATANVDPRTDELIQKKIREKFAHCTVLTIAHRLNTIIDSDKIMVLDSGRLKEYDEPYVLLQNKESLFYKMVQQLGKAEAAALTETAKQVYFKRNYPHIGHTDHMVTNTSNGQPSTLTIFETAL

[3] = molecular target: T2, ATP-binding cassette sub-family C member 4; assay: Inhibition of MRP4 in 7 mW/cm'2 irradiated human M14 cells assessed as reduction in MRP4 ATPase activity at 5 uM measured after 20 mins by spectrophotometric method
Outline: (§2)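 M14 melanoma cells held 20 min at room temperature in PBS under 400 nm light (7 mW/cm2) with 5 μM compound, alone or with equimolar doxorubicin. Transporter ATPase activity then measured; n = 3.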

Fibroblast [4] = assay: Dark toxicity against human fibroblasts at 5 uM measured after 20 mins by spectrophotometric method; format: cell-based
Outline: (§3)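 Human fibroblasts or rat H9c2 cardiomyocytes kept 20 min at room temperature in PBS, either in the dark or irradiated at λexc 400 nm, 7 mW/cm2, with or without 5 μM test agent. Cytotoxicity measured in triplicate; means ± SD, n = 3.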

[5] = molecular target: T3, Broad substrate specificity ATP-binding cassette transporter ABCG2 (Homo sapiens, UniProt Q9UNQ0); assay: Inhibition of BCRP in 7 mW/cm'2 irradiated human M14 cells assessed as nitration of tyrosine in BCRP at 5 uM measured after 20 mins by immunoblotting; outline: as §1
T3 sequence (Q9UNQ0 whole entry): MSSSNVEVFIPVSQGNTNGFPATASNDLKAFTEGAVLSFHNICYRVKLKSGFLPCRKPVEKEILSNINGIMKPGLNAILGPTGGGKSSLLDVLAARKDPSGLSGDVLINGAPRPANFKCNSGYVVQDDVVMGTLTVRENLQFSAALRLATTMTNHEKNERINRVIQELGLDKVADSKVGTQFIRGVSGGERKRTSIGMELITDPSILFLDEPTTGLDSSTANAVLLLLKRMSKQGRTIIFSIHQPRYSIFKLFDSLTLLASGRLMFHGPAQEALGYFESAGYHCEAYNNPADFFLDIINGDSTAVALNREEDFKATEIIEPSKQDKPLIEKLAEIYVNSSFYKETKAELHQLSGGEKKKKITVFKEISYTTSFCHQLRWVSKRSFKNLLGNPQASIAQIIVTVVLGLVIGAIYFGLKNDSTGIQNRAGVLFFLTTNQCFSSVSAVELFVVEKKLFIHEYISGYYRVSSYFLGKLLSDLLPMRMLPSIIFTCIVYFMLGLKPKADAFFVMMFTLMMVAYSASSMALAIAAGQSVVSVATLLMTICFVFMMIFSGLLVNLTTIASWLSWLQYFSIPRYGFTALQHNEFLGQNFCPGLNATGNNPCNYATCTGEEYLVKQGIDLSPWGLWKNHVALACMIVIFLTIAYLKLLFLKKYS

M14 = assay: Dark toxicity in human M14 cells assessed as increase in nitrite levels at 5 uM measured after 20 mins by Griess reagent based spectrophotometric method; format: cell-based; settings: m14, 20 min
[6] = molecular target: T1, Multidrug resistance-associated protein 1; assay: Inhibition of MRP1 in 7 mW/cm'2 irradiated human M14 cells assessed as reduction in MRP1 ATPase activity at 5 uM measured after 20 mins by spectrophotometric method; outline: as §2
Homo sapiens = species: Homo sapiens; assay: Inhibition of Pgp in 7 mW/cm'2 irradiated human M14 cells assessed as nitration of tyrosine in pgp at 5 uM measured after 20 mins by immunoblotting; outline: as §1
[7] = molecular target: T3, Broad substrate specificity ATP-binding cassette transporter ABCG2; assay: Inhibition of BCRP in 7 mW/cm'2 irradiated human M14 cells assessed as reduction in BCRP ATPase activity at 5 uM measured after 20 mins by spectrophotometric method; outline: as §2
H9c2 = assay: Cytotoxicity against 7 mW/cm'2 irradiated rat H9c2 cells at 5 uM measured after 20 mins by spectrophotometric method; format: cell-based; settings: h9c2, 20 min; outline: as §3
Fibroblast [8] = assay: Cytotoxicity against 7 mW/cm'2 irradiated human fibroblasts at 5 uM measured after 20 mins by spectrophotometric method; format: cell-based; outline: as §3

Row | Structure (SMILES) | inhibition (INH) [1] | inhibition (INH) [2] | inhibition (INH) [3] | Activity (Fibroblast [4]) | inhibition (INH) [5] | Activity (M14) | inhibition (INH) [6] | inhibition (Homo sapiens) | inhibition (INH) [7] | Activity (H9c2) | Activity (Fibroblast [8])
1 | NCCCNc1ccc([N+](=O)[O-])c(C(F)(F)F)c1 | Active | Active | Active | Non-Toxic | Active | Non-Toxic | Active | Active | Active | Non-Toxic | Non-Toxic
2 | COc1cccc2c1C(=O)c1c(O)c3c(c(O)c1C2=O)C[C@@](O)(C(=O)COC(=O)c1ccc(C(=O)NCCCNc2ccc([N+](=O)[O-])c(C(F)(F)F)c2)cc1)C[C@@H]3O[C@H]1C[C@H](N)[C@H](O)[C@H](C)O1.Cl | Active | Active | Active | Non-Toxic | Active | Non-Toxic | Active | Active | Active | Non-Toxic | Non-Toxic
